Compound activity from PubChem BioAssay.
TRPC4 potent: TRPC4 (mouse) allosteric potentiation; HEK293 TRPC4beta/mu-opioid, DAMGO EC20, Fluo-4 Ca2+ flux; stronger effect = higher value; B-score at 10 µM; 0.42% of 310,000 active; AID 2227;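 active = B-score of calcium response area above 5 SD of library B-scores, with initial fluorescence ratio within 5 SD of library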
Target sequence (Q9QUQ5 whole entry, looked up): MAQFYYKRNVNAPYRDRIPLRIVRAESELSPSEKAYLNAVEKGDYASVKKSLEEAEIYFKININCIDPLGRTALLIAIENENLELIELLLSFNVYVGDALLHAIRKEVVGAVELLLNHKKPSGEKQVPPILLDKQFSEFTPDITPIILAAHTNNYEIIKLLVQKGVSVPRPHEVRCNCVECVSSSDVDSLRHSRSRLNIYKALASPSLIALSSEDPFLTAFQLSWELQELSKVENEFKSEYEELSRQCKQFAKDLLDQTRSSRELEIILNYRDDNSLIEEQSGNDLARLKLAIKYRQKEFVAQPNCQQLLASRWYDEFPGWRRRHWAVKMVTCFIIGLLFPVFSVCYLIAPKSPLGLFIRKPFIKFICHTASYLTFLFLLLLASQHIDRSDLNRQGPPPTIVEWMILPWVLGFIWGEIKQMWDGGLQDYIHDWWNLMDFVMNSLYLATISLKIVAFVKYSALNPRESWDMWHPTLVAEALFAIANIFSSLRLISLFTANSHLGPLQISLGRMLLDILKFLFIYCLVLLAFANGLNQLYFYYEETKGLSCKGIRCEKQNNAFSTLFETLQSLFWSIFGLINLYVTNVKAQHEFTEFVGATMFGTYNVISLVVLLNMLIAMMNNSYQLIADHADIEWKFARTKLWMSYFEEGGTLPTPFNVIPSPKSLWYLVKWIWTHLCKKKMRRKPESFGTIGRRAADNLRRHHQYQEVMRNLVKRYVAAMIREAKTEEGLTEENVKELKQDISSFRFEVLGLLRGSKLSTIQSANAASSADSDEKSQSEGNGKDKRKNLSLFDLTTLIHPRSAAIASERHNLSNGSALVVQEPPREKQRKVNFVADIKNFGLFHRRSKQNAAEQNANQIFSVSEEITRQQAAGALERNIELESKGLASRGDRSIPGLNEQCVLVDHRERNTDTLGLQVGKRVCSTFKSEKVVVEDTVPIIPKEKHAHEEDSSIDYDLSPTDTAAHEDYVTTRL
TRPC4 agonist: opens the mouse TRPC4 cation channel. B-score at 10 µM. 0.49% of 310,000 active. Q9QUQ5. HEK293 TRPC4beta/mu-opioid, Fluo4 calcium fluorescence; stronger effect = higher value;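 active = B-score above 5 SD of library B-scores, and initial fluorescence ratio not above library mean plus 5 SD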;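 also: positive B-score marks a calcium rise read as TRPC4 activation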
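Assay system: HEK293 stable line with TRPC4beta plus mu-opioid receptor; schedule: 45 min room-temperature Fluo4 loading, 110 s read; technique: kinetic Fluo4 calcium fluorescence; evaluation: integrated baseline-normalised fluorescence ratio, converted to per-well B score; controls: buffer (low) and maximal DAMGO (high)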
TRPC4 inh: inhibitors of mouse TRPC4 channel. 0.39% of 300,000 active. HEK293 TRPC4beta/mu-opioid, DAMGO-evoked Fluo4 calcium flux; stronger effect = lower value. Q9QUQ5. B-score at 10 µM;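 active = B-score over 3 SD under the library average, no early fluorescence shift, positive overall ratio signal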
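Assay system: HEK293 cells with stable TRPC4beta plus mu-opioid receptor expression. Dosing: single dose. Measured by: Fluo4 Ca2+ flux fluorescence. Also added: DAMGO in two steps, submaximal then maximal. Read-out: B score from integrated Fluo4 fluorescence ratio.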
TRPC6 inh: blocks the mouse TRPC6 cation channel; 1.1% of 310,000 active; Q61143; AID 2553; HEK293-TRPC6, membrane potential dye, ACh-evoked depolarization; stronger effect = lower value; B-score at 10 µM;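 active = B-score under library mean minus 3 SD, initial fluorescence not abnormally high, positive integrated signal ratio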;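 also: B-score derived from integrated fluorescence ratio over the kinetic read; more negative B-score means stronger inhibition of depolarization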
TRPC6 activator: mouse TRPC6 channel activation | B-score at 10 µM | 0.13% of 310,000 active | HEK293-TRPC6 membrane potential dye fluorescence; stronger effect = higher value | AID 2550;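 active = B-score of the integrated fluorescence ratio above library mean plus 3 SD, and starting fluorescence ratio within library mean plus 5 SD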;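 also: higher score means more depolarization so channel activation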
TRPC4 sel inh 2: second selectivity test of TRPC6 inhibitors: effect on mouse TRPC4 | AID 2776 | 42% of 920 active | HEK293 TRPC4/MOR, membrane potential dye fluorescence; channel activated by saturating DAMGO dose | inhibition, % at 10 µM | shares compounds with TRPC6 inh;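 active = compounds whose fluorescence signal differed from control wells by over 3 SD, either direction, in both duplicate plates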
TRPC4 spec: mouse TRPC4 off-target activity of TRPC6 inhibitors; shares compounds with TRPC6 inh; HEK293 TRPC4/mu-opioid, membrane potential fluorescence; activity change, negative = inhibition, % at 10 µM; 61% of 920 active;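 active = rise or fall in signal beyond 3 SD of buffer-only wells in both replicate plates, either sign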;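 also: integrated kinetic ratio of fluorescence range over baseline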
HEK293 MPD ctr 2-1: second check of TRPC6 inhibitor effects in parental HEK293 cells; parental HEK293 membrane potential dye fluorescence; maximal acetylcholine challenge after compound addition; 31% of 920 active; signal change vs control, % at 10 µM; shares compounds with TRPC6 inh;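 active = membrane potential signal moving either way by over 3 SD of the maximum-effect control, in both duplicate plates, meaning non-specific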
HEK293 MPD ctr-1: counter-screen for TRPC6 inhibitors: effect in parental HEK293 cells; shares compounds with TRPC6 inh; parental HEK293 membrane potential dye fluorescence; membrane potential signal change, % at 10 µM; 60% of 920 active; AID 2780;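 active = membrane potential signal shifting up or down by more than 3 SD of buffer-only wells, on both duplicate plates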
HEK293 MPD ctr-2: parental HEK293 nonspecific activity of TRPC6 modulators; shares compounds with TRPC6 inh; membrane potential dye fluorescence; membrane potential signal change, % at 10 µM; 51% of 2,400 active; AID 488924;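 active = membrane potential signal moves up or down beyond 5 SD from buffer-only wells, on both duplicate plates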
HEK293 MPD ctr 2-2: second check of TRPC6 modulator effects in parental HEK293 cells; inhibition, % at 10 µM; 14% of 2,400 active; shares compounds with TRPC6 inh; AID 488926; membrane potential dye fluorescence; after compound, maximal acetylcholine stimulation;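 active = membrane potential signal drops by more than 5 SD from the mean control signal, in both duplicate plates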
TRPC4 ctr mod: mouse TRPC4 off-target activity of TRPC6 modulators; shares compounds with TRPC6 inh; HEK293 TRPC4/mu-opioid, membrane potential fluorescence; 69% of 2,400 active; percent change from control (negative = decrease, positive = increase), % at 10 µM;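 active = membrane potential signal moved up or down beyond 5 SD of buffer control wells, in both duplicate plates, actives on both sides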
TRPC4 ctr inh 2: mouse TRPC4 off-target activity of TRPC6 modulators, second screen. 55% of 2,400 active. shares compounds with TRPC6 inh. inhibition, % at 10 µM. AID 488928. HEK293 TRPC4/mu-opioid, membrane potential dye fluorescence; stimulated with maximal-effect DAMGO;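 active = drop in membrane potential signal beyond 5 SD of the control wells in both duplicate plates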;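 also: TRPC4 counter screen for TRPC6 hits run under conditions tuned for TRPC6 not TRPC4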
TRPC6 block conf: mouse TRPC6 inhibitor confirmation; shares compounds with TRPC6 inh; HEK293-TRPC6, membrane potential dye, ACh-evoked depolarization; inhibition, % at 10 µM; 43% of 3,300 active; AID 488960;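 active = fluorescence ratio falls more than 5 SD below the full-stimulation control mean, in both duplicate runs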;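 also: integrated fluorescence ratio of peak minus minimum over baseline after agonist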
TRPC6 act conf: mouse TRPC6 activator confirmation. shares compounds with TRPC6 inh. HEK293-TRPC6 membrane potential dye fluorescence, FDSS. activation, % at 10 µM. 11% of 2,800 active. AID 488961;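 active = ratio signal rise beyond 5 SD above unstimulated control wells' mean, seen in both duplicate runs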
Of the large screens only hits and unclear results are named; the others gave an inactive call (follow-up assays come after a bar, where shown). Compounds with a hit are over-represented: about 2.3% of the library has one in this group of screens.

O=C(Cc1ccccc1)NNc1c2ccccc2nc2ccccc12	none
Cc1cc[n+](CC[n+]2ccc(C)cc2)cc1	none
CCC(Oc1ccc(F)cc1)C(=O)N1CCCCCCC1 (stereo not given)	none
COc1ccccc1Nc1nc(N)nc(CSC(=S)N2CCCCC2C)n1 (stereo not given)	TRPC6 inh -7.8 | TRPC4 sel inh 2 inactive | TRPC4 spec inactive | HEK293 MPD ctr 2-1 inactive | HEK293 MPD ctr-1 inactive | TRPC6 block conf inactive | TRPC6 act conf inactive
CC(C)N(c1ccccc1)c1ccc(NC(=S)NCCN(C)C)cc1	TRPC6 inh -6.6 | HEK293 MPD ctr-2 inactive | HEK293 MPD ctr 2-2 inactive | TRPC4 ctr mod inactive | TRPC4 ctr inh 2 40% | TRPC6 block conf 46% | TRPC6 act conf inactive
Cc1cc(SCc2cccc([N+](=O)[O-])c2)nc(=O)[nH]1	none
CN1CCN(CC(=O)c2ccccc2F)CC1	none
CC1(C)CC(=O)c2c(O)cc(OCC(=O)N3CCN(c4ccccc4)CC3)cc2O1	none
CN1CCN(c2nc3c(c(=O)[nH]c(=O)n3C)n2CCCSc2nnnn2-c2ccccc2)CC1	TRPC6 inh -6.5 | HEK293 MPD ctr-2 -212% | HEK293 MPD ctr 2-2 inactive | TRPC4 ctr mod -28% | TRPC4 ctr inh 2 inactive | TRPC6 block conf inactive | TRPC6 act conf inactive
Cc1ccc(N2C(=O)CSC2c2c(F)cccc2Cl)cc1 (stereo not given)	TRPC6 inh -12 | TRPC4 sel inh 2 inactive | TRPC4 spec inactive | HEK293 MPD ctr 2-1 -26% | HEK293 MPD ctr-1 inactive | TRPC6 block conf 84% | TRPC6 act conf inactive
CCc1ccccc1NC(=O)CNC(=O)c1ccccc1OCc1c(C)noc1C	none
COC(C(=O)Nc1ccnn1C1CCN(Cc2nccs2)CC1)c1ccccc1 (stereo not given)	none
Cc1ccc(C(=O)N(CCCN(C)C)c2nc3ccc(Cl)cc3s2)cc1C	none
CCOC(=O)c1ccc2c(c1)n(CCCS(=O)(=O)[O-])c(/C=C/c1ccc(Cl)cc1)[n+]2CC	TRPC6 inh -7.41 | HEK293 MPD ctr-2 -333.0% | HEK293 MPD ctr 2-2 inactive | TRPC4 ctr mod -60.0% | TRPC4 ctr inh 2 61.0% | TRPC6 block conf 58.5% | TRPC6 act conf inactive
